The inhibition is the drop in the measured response relative to a control, in per cent.

Experimental findings from ChEMBL document CHEMBL4219150, “Fragment-Based Approach to Targeting Inosine-5'-monophosphate Dehydrogenase (IMPDH) from Mycobacterium tuberculosis” (J Med Chem, 2018) are described below.

The subject of the first assay is Mycobacterium tuberculosis. Put plainly: Uncompetitive inhibition of Mycobacterium tuberculosis IMPDH deltaCBS mutant. In a few lines:
(§1)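 Enzyme was Mth IMPDH ΔCBS expressed in E. coli BL21(DE3) at 18°C with 500 µM IPTG, then Ni-IMAC purified, TEV-cleaved and run on gel filtration; assay buffer and 37°C conditions as in the activity assay. […] Initial rates were fit to uncompetitive or mixed inhibition equations, and the pattern was read from Lineweaver-Burk plots.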
Molecule `Cc1n[nH]c(C)c1S(=O)(=O)Nc1ccc2c[nH]nc2c1` gave an alphaKi of 0.22 µM.

In turn, `O=C(C1CCCCC1)N1CCN(S(=O)(=O)c2ccc3cnccc3c2)CC1` had an alphaKi of 0.12 µM.

The subject of a further assay is Mycobacterium tuberculosis. The experiment in a line: Uncompetitive inhibition of Mycobacterium tuberculosis IMPDH deltaCBS mutant assessed as reduction in NADH production preincubated for 5 mins followed by substrate IMP addition at increasing concentration measured for 32 mins in presence of constant concentration of NAD+ by Lineweaver-Burk plot analysis.
In the case of `COc1ccc(OC(C)C(=O)Nc2ccc(I)cc2)cc1` (stereo unspecified), the alphaKi is 0.86 µM.

The next assay deals with Mycobacterium tuberculosis. Put plainly: Inhibition of Mycobacterium tuberculosis IMPDH deltaCBS mutant assessed as reduction in NADH production at 1 mM using IMP as substrate preincubated for 5 mins followed by substrate addition measured for 32 mins in presence of NAD+.
Take `Oc1ccc2ccc(O)cc2c1`: the inhibition worked out at 77%.

Regarding `O=C(O)c1cc2cccc(O)c2cc1O`, the inhibition turned out to be 98%.

For the molecule `COc1ccc2ccc(O)cc2c1`, the inhibition worked out at 66%.

In the case of `Oc1cccc2ccccc12`, the inhibition amounted to 68%.

On to `Brc1ccc(-c2c[nH]cn2)cc1`, for which the inhibition worked out at 65%.

For `Oc1ccc2ccccc2c1`, the inhibition was found to be 57%.

In the case of `OCc1ccc2sccc2c1`, the inhibition amounted to 53%.

For `Cc1ccc(-c2nc(C(=O)O)cs2)cc1`, the inhibition amounted to 88%.

`CC(=O)Nc1cc(C)ccc1O`: the inhibition turned out to be 79%.

Consider `Nc1ccc(-n2ccnc2)cc1`, for which the inhibition was 64%.

As for `CC1(C)Cc2cccc(CO)c2O1`, the inhibition stood at 99%.

With `Nc1[nH]ncc1-c1cccc(Br)c1`, the inhibition is 50%.

In the case of `Nc1n[nH]c(-c2ccccc2)c1Br`, the inhibition was determined as 53%.

Turning to `Clc1ccc(-c2cnc[nH]2)cc1`, the inhibition was 59%.

As for `O=C(O)c1cc2sccc2s1`, the inhibition came out at 86%.

With `O=C(O)c1ccccc1-n1cccc1`, the inhibition came out at 72%.

Regarding `N#Cc1c[nH]c2ccccc12`, the inhibition turned out to be 51%.

The test system of another assay is Mycobacterium tuberculosis. The experiment in a line: Inhibition of Mycobacterium tuberculosis IMPDH deltaCBS mutant assessed as reduction in NADH production using IMP as substrate at 100 uM preincubated for 5 mins followed by substrate addition measured for 32 mins in presence of NAD+.
With `CC(C)NC(=O)CSc1nc(-c2ccccc2)c[nH]1`, the inhibition was below 5%.

For `O=C(CSc1nc(-c2ccccc2)c[nH]1)Nc1ccc2occc2c1`, the inhibition was 36%.

Take `Brc1ccc(-c2c[nH]cn2)cc1`: the inhibition was below 5%.

In the case of `O=C(O)CSc1nc(-c2ccccc2)c[nH]1`, the inhibition is below 5%.

Regarding `O=C(CSc1nc(-c2ccc(Br)cc2)c[nH]1)Nc1ccc(-c2c[nH]cn2)cc1`, the inhibition is 20%.

On to `O=C(CSc1nc(-c2ccc(Br)cc2)c[nH]1)Nc1ccc2occc2c1`, for which the inhibition is 31%.

As for `O=C(CSc1nc(-c2ccccc2)c[nH]1)Nc1ccc(-c2c[nH]cn2)cc1`, the inhibition stood at 24%.

With `O=C(CSc1nc(-c2ccc(Br)cc2)c[nH]1)Nc1ccc(I)cc1`, the inhibition is 30%.

With `O=C(CSc1nc(-c2ccccc2)c[nH]1)Nc1ccc(I)cc1`, the inhibition was 46%.

For `O=C(CSc1ncc(-c2ccccc2)[nH]1)Nc1ccccc1`, the inhibition was below 5%.

On to `O=C(O)CSc1nc(-c2ccc(Br)cc2)c[nH]1`, for which the inhibition was below 5%.

For `O=C(NCc1ncc(-c2ccc(Br)cc2)[nH]1)Nc1ccc(-c2c[nH]cn2)cc1`, the inhibition was determined as 56%.

For the molecule `O=C(CSc1nc(-c2ccc(Br)cc2)c[nH]1)Nc1ccccc1`, the inhibition was 13%.

A further assay concerns Mycobacterium tuberculosis. Put plainly: Uncompetitive inhibition of Mycobacterium tuberculosis IMPDH deltaCBS mutant expressed in Escherichia coli BL21(DE3) in presence of IMP and NAD+. In outline:
as §1
As to `C=C(C)c1cccc(C(C)(C)NC(=O)Nc2ccc(Cl)c(C(=O)N(C)C)c2)c1`, the alphaKi was found to be 0.009 µM.

As to `COc1c(C)c2c(c(O)c1C/C=C(\C)Cn1cc(COC[C@H]3O[C@@H](n4cnc5c(N)ncnc54)[C@H](O)[C@@H]3O)nn1)C(=O)OC2`, the alphaKi amounted to 1 µM.

The next assay concerns Mycobacterium tuberculosis. The experiment in a line: Mixed-type inhibition of Mycobacterium tuberculosis IMPDH deltaCBS mutant assessed as reduction in NADH production preincubated for 5 mins followed by substrate IMP addition at increasing concentration measured for 32 mins in presence of constant concentration of NAD+ by Lineweaver-Burk plot analysis.
Regarding `Cc1ccc(-c2nc(C(=O)O)cs2)cc1`, the alphaKi turned out to be 398 µM.

The next assay has as its system Mycobacterium tuberculosis. Put plainly: Inhibition of Mycobacterium tuberculosis IMPDH deltaCBS mutant assessed as reduction in NADH production using IMP as substrate at 10 uM preincubated for 5 mins followed by substrate addition measured for 32 mins in presence of NAD+.
Consider `CC(Oc1ccc(-c2cn(C)cn2)cc1)C(=O)Nc1nc(-c2ccc(Br)cc2)c[nH]1` (stereo unspecified), for which the inhibition turned out to be 99%.

Turning to `CC(Oc1ccc(-c2cn(C)cn2)cc1)C(=O)Nc1nc(-c2ccc(N3CCOCC3)cc2)c[nH]1` (stereo unspecified), the inhibition amounted to 94%.

For the molecule `CC(Oc1ccc(-c2cn(C)cn2)cc1)C(=O)Nc1ccccc1` (stereo unspecified), the inhibition amounted to 4%.

In the case of `COc1ccc(-c2c[nH]c(NC(=O)C(C)Oc3ccc(-c4cn(C)cn4)cc3)n2)cc1` (stereo unspecified), the inhibition came out at 95%.

For `C[C@H](Oc1ccc(-c2cn(C)cn2)cc1)C(=O)Nc1nc(-c2ccc(Br)cc2)c[nH]1`, the inhibition was found to be 99%.

Regarding `CC(Oc1ccc(-c2cn(C)cn2)cc1)C(=O)Nc1nc(-c2ccc(I)cc2)c[nH]1` (stereo unspecified), the inhibition was found to be 96%.

As for `COc1ccc(OC(C)C(=O)Nc2ccc(I)cc2)cc1` (stereo unspecified), the inhibition is 92%.

Consider `CC(Oc1ccc(-c2cn(C)cn2)cc1)C(=O)Nc1nc(-c2ccc(Br)cc2)co1` (stereo unspecified), for which the inhibition stood at 83%.

As for `CC(Oc1ccc(-c2cn(C)cn2)cc1)C(=O)Nc1ccc(I)cc1` (stereo unspecified), the inhibition stood at 97%.

In the case of `CC(Oc1ccc(-c2cn(C)cn2)cc1)C(=O)Nc1nc(-c2ccccc2)c[nH]1` (stereo unspecified), the inhibition came out at 77%.
